Screens from PubChem.
SENP6 inh: SENP6 protease inhibitors, primary screen, biochemical, luminescence, uHTS | Sentrin-specific protease 6 (Homo sapiens), Q9GZR1 | Recombinant SENP6 catalytic domain, aminoluciferin luminescence | inhibition, % at 10 µM | 330,000 tested, 1.8% active | AID 2599, 2010;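 active = inhibition above about 50% at the single tested dose, limit read from the data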;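 also: plate controls were DMSO wells with enzyme for no effect and DMSO wells lacking enzyme for full effect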
Target sequence (Q9GZR1 628-1112 limits assumed): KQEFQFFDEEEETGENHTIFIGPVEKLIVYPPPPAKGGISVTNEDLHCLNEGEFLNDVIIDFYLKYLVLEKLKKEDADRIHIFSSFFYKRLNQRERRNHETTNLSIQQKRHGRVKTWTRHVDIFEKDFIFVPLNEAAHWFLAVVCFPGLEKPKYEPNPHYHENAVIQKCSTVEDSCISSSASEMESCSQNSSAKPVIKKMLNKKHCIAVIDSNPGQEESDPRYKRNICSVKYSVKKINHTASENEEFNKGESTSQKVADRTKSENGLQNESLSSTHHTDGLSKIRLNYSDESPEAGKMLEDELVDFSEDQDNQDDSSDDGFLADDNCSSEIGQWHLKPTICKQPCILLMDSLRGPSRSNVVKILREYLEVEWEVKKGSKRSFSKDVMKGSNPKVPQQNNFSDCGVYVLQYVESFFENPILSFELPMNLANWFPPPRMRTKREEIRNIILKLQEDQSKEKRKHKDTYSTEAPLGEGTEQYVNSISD
SENP1 inh: human SENP1 catalytic domain inhibitors, primary screen, biochemical, FRET, uHTS; recombinant SENP1 catalytic domain, CyPet-SUMO1-YPet FRET cleavage; inhibition, % at 10 µM; 360,000 tested, 0.21% active; AID 624204, 2012;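 active = inhibition at least 30% at 10 µM, raw YFP signal under a set limit, fluorescence ratio 0.5 to 1.5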;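 also: 0% = enzyme with DMSO and 100% = no enzyme wells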
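material = recombinant human SENP1 catalytic domain, His6-tagged | quantity = 20 pM enzyme | reagent = 25 nM SUMO1 FRET substrate | compound dosing = 10 µM single point, 0.5% DMSO | timing = 50 min enzyme reaction, room temperature, light-protected | detection = FRET, CFP and YFP emission | control set = no-enzyme low, enzyme-DMSO high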
HSP90 refold inh: HSP90 inhibitors, primary screen, cell lysate, luminescence; Rabbit reticulocyte lysate, luciferase refolding luminescence, 3 h; Heat shock protein HSP 90 (rabbit reticulocyte lysate; luciferase refolding); inhibition, % at 5.6 µM; AID 1789, 2009; 290,000 tested, 0.91% active;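 active = inhibition above the screen-wide mean plus 3 SD, computed separately per campaign, cut at about 16% in these data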;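 also: 0% = DMSO wells and 100% = 60 µM geldanamycin wells; inhibitors lower the luminescence because luciferase stays unfolded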
SENP7 inh: SENP7 protease inhibitors, primary screen, biochemical, luminescence, uHTS; Sentrin-specific protease 7 (Homo sapiens), Q9BQF6; recombinant SENP7, Z-RLRGG-aminoluciferin luminescence, 40 min; inhibition, % at 5 µM; 330,000 tested, 1.5% active; AID 434973, 2010;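 active = inhibition above about 50% at the single test dose, limit read from the data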;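 also: plate controls were DMSO with enzyme for no effect and no enzyme buffer wells for full effect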
SENP8 block-1: SENP8 protease inhibitors, primary screen, biochemical, luminescence | Sentrin-specific protease 8 (Homo sapiens), Q96LD8 | purified SENP8, Z-RLRGG-aminoluciferin cleavage | inhibition, % at 10 µM | 330,000 tested, 1.2% active | AID 2540, 2010; in the data active = inhibition above about 50%
SENP8 block-2: human SENP8 protease inhibitors, primary screen, biochemical, fluorescence, Nedd8 protein substrate, uHTS; Sentrin-specific protease 8 (Homo sapiens), Q96LD8; recombinant SENP8; inhibition, % at 20 µM; 360,000 tested, 0.64% active; AID 602440, 2012; in the data active = inhibition mostly above about 40%, no sharp cut-off; inactive = mostly below about 27%
SENP8 conf: SENP8 protease inhibitors, retest, confirmation, biochemical, luminescence, single concentration; shares compounds with SENP7 inh; 6,200 tested, 40% active; inhibition, % at 12.5 µM; Recombinant SENP8, Z-RLRGG-aminoluciferin luminescence, 60 min; AID 488912, 2010;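 active = mean inhibition across replicates above about 50%, limit read from the data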
SENP6 confirm: SENP6 protease inhibitors, confirmation, biochemical, luminescence, single concentration; shares compounds with SENP7 inh; recombinant SENP6, Z-RLRGG-aminoluciferin luminescence; AID 488915, 2010; 6,200 tested, 58% active; inhibition, % at 12.5 µM
SENP7 confirm: SENP7 protease inhibitors, retest, confirmation, biochemical, luminescence, single concentration; shares compounds with SENP7 inh; recombinant SENP7, Z-RLRGG-aminoluciferin luminescence, 40 min; inhibition, % at 12.5 µM; 6,200 tested, 69% active; AID 488917, 2010
Casp3 select: caspase-3 protease inhibitors, confirmation, selectivity assay for SENP inhibitor project, biochemical, single concentration | purified caspase-3, Z-DEVD-aminoluciferin luminescence, 60 min | 6,200 tested, 60% active | shares compounds with SENP7 inh | inhibition, % at 12.5 µM | AID 488918, 2010;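 active = mean inhibition above about 50%, limit read from the data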;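 also: plate controls were enzyme with DMSO for no effect and wells without caspase-3 for full effect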
Target sequence (P42574 28-227 limits assumed): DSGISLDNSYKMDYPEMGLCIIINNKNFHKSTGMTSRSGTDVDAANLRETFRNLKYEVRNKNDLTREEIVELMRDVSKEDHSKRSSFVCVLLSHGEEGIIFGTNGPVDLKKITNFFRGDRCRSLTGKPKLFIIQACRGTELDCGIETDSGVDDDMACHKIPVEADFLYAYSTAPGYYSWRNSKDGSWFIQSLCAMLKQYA
SENP luc ctr: luminescence interference (SENP counter-screen); shares compounds with SENP7 inh; Pre-incubated SENP8/Z-RLRGG-aminoluciferin, luciferase luminescence interference; inhibition, % at 12.5 µM; 6,200 tested, 39% active; AID 488919;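 active = mean inhibition above about 50% when retested at one dose, limit read from the data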;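 also: plate controls were DMSO wells with completed reaction for no effect and substrate without enzyme for full effect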
Numbers without * were called inactive; i = inactive; nt = no result given. The list is not random: actives were taken first. Their share in the collection is about 2.9%.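 The calls were made as follows, unless noted: active = mean inhibition above about 50% in the one-dose retest (limit read from the data); inactive = the rest.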

SMILES	SENP6 inh	SENP1 inh	HSP90 refold inh	SENP7 inh	SENP8 block-1	SENP8 block-2	SENP8 conf	SENP6 confirm	SENP7 confirm	Casp3 select	SENP luc ctr
COc1ccc2oc(C(=O)Nc3nc(C)cs3)c(C)c2c1	46.0	-27.8	nt	60.8*	43.4	-347.8	17.0	37.0	72.3*	54.8*	34.0
O=C(/C=C/c1ccccc1)Nc1scc(-c2ccccc2)c1C(=O)O	nt	1.3	3.7	nt	nt	-3.3	nt	nt	nt	nt	nt
Cc1ccnc(NC(=O)c2cccs2)c1	54.2*	-3.3	0.2	56.6*	38.1	13.9	50.6*	51.1*	83.9*	85.8*	61.5*
NNC(=O)c1ccc(COc2ccc3ccccc3c2)o1	-2.9	-2.4	3.1	-9.6	-1.7	1.3	nt	nt	nt	nt	nt
C/C(=N\Nc1ccc([N+](=O)[O-])cc1)c1ccco1	74.3*	-20.2	-7.3	69.8*	57.9*	-20.4	26.7	50.6*	83.5*	45.8	15.6
COc1ccc(-c2nc3ncccc3o2)cc1NC(=O)c1ccco1	-1.8	-0.6	0.0	2.0	2.5	-69.1	nt	nt	nt	nt	nt
CCCN1C(=O)/C(=C2/C=Cc3ccccc3N2CC)SC1=S	0.7	9.1	4.0	1.1	-5.0	28.3	nt	nt	nt	nt	nt
O=C(C1=NN[C@@H]2C(=O)N(Cc3ccccc3)C(=O)[C@H]12)c1ccc(F)cc1	-8.3	1.5	0.7	-7.2	-1.7	31.7	nt	nt	nt	nt	nt
CCCS(=O)(=O)c1nc(S(=O)(=O)c2ccc(C)cc2)c(NCCN2CCOCC2)s1	103.6*	-9.0	-1.4	6.1	5.2	25.3	9.1	1.7	-6.2	-0.4	-2.9
COc1ccc(C(CC(=O)c2ccc(O)cc2)S(=O)(=O)c2ccc(C)cc2)cc1 (stereo not given)	49.7	-1.5	3.2	55.2*	27.6	4.8	52.0*	22.3	69.3*	18.3	58.3*
C/C(=N\Nc1ccc([N+](=O)[O-])cc1)c1ccc(-n2nncc2C)cc1	-2.5	-28.5	-2.2	-9.9	-5.3	-189.8	nt	nt	nt	nt	nt
Oc1[nH]c2ccccc2c1N=Nc1ccccc1	87.9*	-21.7	1.3	80.4*	73.2*	49.5*	39.8	72.7*	93.9*	62.1*	7.0
CN(C)c1ccc(N2C(=NC(=O)c3ccccc3)SC3CS(=O)(=O)CC32)cc1 (stereo not given)	-3.6	2.8	-2.7	19.2	-7.9	18.1	nt	nt	nt	nt	nt
Cc1cc(-n2nc3ccccc3n2)c(O)c([N+](=O)[O-])c1	17.0	1.8	2.2	-2.4	-10.4	25.7	nt	nt	nt	nt	nt
Clc1ccc(CSc2ccc(-c3ccco3)nn2)cc1	2.5	1.6	-3.1	-8.1	-3.5	8.6	nt	nt	nt	nt	nt
O=C(Cc1cccs1)N=Nc1c(O)[nH]c2ccc(Br)cc12	-29.6	2.3	0.4	5.8	5.1	20.7	nt	nt	nt	nt	nt
Cc1cc(C)nc(NC(=O)/C=C/c2cccs2)c1	34.0	-0.8	-2.9	53.9*	27.6	-6.0	27.9	28.2	71.5*	55.3*	55.1*
CS(=O)(=O)N1N=C(c2ccc(Br)cc2)CC1c1cccs1 (stereo not given)	61.2*	-0.3	0.4	33.6	39.8	25.4	8.4	9.1	83.2*	55.5*	5.5
Cc1ccc(C)c(C(O)c2ncc(-c3ccc(F)cc3)[nH]2)c1 (stereo not given)	nt	-0.7	nt	nt	nt	17.2	nt	nt	nt	nt	nt
COc1ccc(CC(=O)N(Cc2ccccc2)c2ccc(C)cc2)cc1OC	-9.3	-3.8	-2.6	-2.3	5.4	-10.9	nt	nt	nt	nt	nt
Cc1ccccc1C(=O)N/N=C/c1ccc([N+](=O)[O-])s1	43.5	-8.6	-1.1	17.3	23.8	37.9	nt	nt	nt	nt	nt
Cc1ccc(NC(=O)c2ccccc2O)cc1	53.3*	-2.7	6.8	41.1	28.3	-82.6	54.8*	50.9*	77.6*	61.1*	65.7*
CCOC(=O)Nc1ccc(C(=O)Oc2ccccc2)c(O)c1	43.2	1.2	0.5	52.7*	20.6	0.6	28.8	33.2	68.8*	19.5	42.9
COC(=O)c1sccc1N/N=C/c1cccc(OC)c1O	93.9*	-3.1	1.3	98.7*	92.2*	-402.1	7.7	78.1*	86.6*	69.9*	30.6
C[C@H](NC(=O)c1ncn2c1C(=O)N(C)CC2)C(=O)OC(C)(C)C	nt	1.7	nt	nt	nt	7.1	nt	nt	nt	nt	nt
SMILES	SENP6 inh	SENP1 inh	HSP90 refold inh	SENP7 inh	SENP8 block-1	SENP8 block-2	SENP8 conf	SENP6 confirm	SENP7 confirm	Casp3 select	SENP luc ctr
CC(C)C(=O)NNC(=O)c1cc2sccc2s1	-18.0	0.6	-1.4	3.1	0.2	9.9	nt	nt	nt	nt	nt
Cc1cccc(NC(=O)CN2C(=O)S/C(=C\c3ccc(O)c([N+](=O)[O-])c3)C2=O)c1	50.6*	3.0	-1.5	-2.9	27.0	26.4	13.2	4.2	17.3	23.5	15.0
Cc1ccc(C)c(NC(=S)Nc2cccc3cnccc23)c1	78.5*	-6.1	3.9	53.6*	76.5*	-95.4	11.8	17.0	2.5	3.2	-1.7
COc1ccc(-c2cc(C)nc(SCc3cccc(C(=O)O)c3)n2)cc1	-15.1	2.0	-2.7	-13.3	-17.2	18.9	nt	nt	nt	nt	nt
CCOc1ccc(/C=N/Nc2ccccn2)cc1	83.7*	-0.8	3.7	95.0*	91.4*	10.3	62.9*	93.6*	101.9*	64.8*	12.2
NC1CCN(c2c(F)cc3c(=O)c(C(=O)O)cn(C4CC4)c3c2Cl)C1 (stereo not given)	-9.3	1.3	3.3	66.9*	-4.9	-17.7	-2.7	4.5	-4.8	-1.9	-6.5
O=C1C(C=Nc2ccccc2O)=C(O)c2ccccc21	96.2*	2.8	16.5*	5.3	95.0*	44.8*	88.5*	95.2*	100.1*	94.9*	95.6*
